Measured values from ChEMBL document CHEMBL4354873, “Rationally Designed Small-Molecule Inhibitors Targeting an Unconventional Pocket on the TLR8 Protein-Protein Interface” (J Med Chem, 2020).
Activity calls are given as the source filed them. The rule behind the calls is not given here.

Columns and labels:
[1] = target: T1, Toll-like receptor 8 (Homo sapiens) (UniProt Q9NR97); experiment: Inhibition of R848 binding to human TLR8 ectodomain at 50 uM by isothermal titration calorimetry
T1 sequence (whole entry): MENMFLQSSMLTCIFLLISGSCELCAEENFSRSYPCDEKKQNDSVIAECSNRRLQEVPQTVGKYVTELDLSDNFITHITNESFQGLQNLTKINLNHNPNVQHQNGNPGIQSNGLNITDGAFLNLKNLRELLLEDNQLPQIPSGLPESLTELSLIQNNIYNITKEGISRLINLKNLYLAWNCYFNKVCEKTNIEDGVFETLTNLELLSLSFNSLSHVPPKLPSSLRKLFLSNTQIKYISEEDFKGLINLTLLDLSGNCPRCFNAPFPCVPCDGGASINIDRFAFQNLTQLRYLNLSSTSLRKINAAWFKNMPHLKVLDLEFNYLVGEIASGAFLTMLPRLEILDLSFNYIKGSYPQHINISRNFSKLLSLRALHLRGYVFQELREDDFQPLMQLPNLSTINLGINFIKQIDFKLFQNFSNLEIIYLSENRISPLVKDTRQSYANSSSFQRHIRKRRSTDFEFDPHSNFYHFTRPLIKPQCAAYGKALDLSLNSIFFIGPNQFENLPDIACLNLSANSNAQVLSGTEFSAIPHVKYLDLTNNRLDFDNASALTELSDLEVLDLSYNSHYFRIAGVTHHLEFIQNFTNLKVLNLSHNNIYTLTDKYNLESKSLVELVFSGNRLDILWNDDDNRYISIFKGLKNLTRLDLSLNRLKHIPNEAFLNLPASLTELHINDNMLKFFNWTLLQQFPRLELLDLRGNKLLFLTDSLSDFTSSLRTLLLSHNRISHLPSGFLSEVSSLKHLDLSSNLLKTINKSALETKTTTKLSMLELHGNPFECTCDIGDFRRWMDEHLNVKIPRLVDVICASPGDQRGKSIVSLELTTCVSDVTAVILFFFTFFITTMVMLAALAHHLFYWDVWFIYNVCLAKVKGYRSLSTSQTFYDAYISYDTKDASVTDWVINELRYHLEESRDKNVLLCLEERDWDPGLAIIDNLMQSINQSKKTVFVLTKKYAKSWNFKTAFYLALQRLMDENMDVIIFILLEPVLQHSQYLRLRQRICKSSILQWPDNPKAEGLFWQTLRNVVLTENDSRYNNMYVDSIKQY

[2] = Cytotoxicity against HEK-Blue cells expressing human TLR8 assessed as reduction in cell viability up to 100 uM measured after 24 hrs by CCK8 assay; type: cell-based
Method in brief: (§1)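 CCK-8 viability: compounds incubated 24 h at 37 °C with HEK-Blue TLR8 cells (4 × 10⁴ cells/well) or PBMCs (3 × 10⁶ cells/mL). CCK-8 was added at 1:10 for up to 2 h, then absorbance read at 450 nm. Values normalized to untreated cells as 100% survival.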

[3] = target: Toll-like receptor 1/2 (Homo sapiens) (UniProt O60603+Q15399); experiment: Inhibition of human TLR1/2 expressed in HEK-Blue cells assessed as inhibition of Pam3CSK4-induced NF-kappaB activation at 20 uM measured after 24 hrs by quanti-blue based SEAP reporter gene assay; type: cell-based
Method in brief: (§2)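 HEK-Blue SEAP format: 4 × 10⁴ cells/well in DMEM with ligand plus compound, 24 h at 37 °C. Supernatant mixed with QUANTI-Blue up to 1 h, then A620 read. Ligands: Pam3CSK4 100 ng/mL (TLR1/2), Pam2CSK4 100 ng/mL (TLR2/6), poly(I:C) 5 µg/mL (TLR3), LPS 20 ng/mL (TLR4), flagellin 50 ng/mL (TLR5), R848 1 µg/mL (TLR7), R848 2 µg/mL (TLR8), ODN2006 0.5 µM (TLR9). Mean ± s.d.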

[4] = target: TLR2/TLR6 (Homo sapiens) (UniProt O60603+Q9Y2C9); experiment: Inhibition of human TLR2/6 expressed in HEK-Blue cells assessed as inhibition of Pam2CSK4-induced NF-kappaB activation at 20 uM measured after 24 hrs by quanti-blue based SEAP reporter gene assay; type: cell-based; method in brief: as §2
[5] = target: Toll-like receptor 4 (Homo sapiens) (UniProt O00206); experiment: Inhibition of human TLR4 expressed in HEK-Blue cells assessed as inhibition of LPS-induced NF-kappaB activation at 20 uM measured after 24 hrs by quanti-blue based SEAP reporter gene assay; type: cell-based; method in brief: as §2
Chain of Toll-like receptor 4 (Homo sapiens) (O00206 whole entry): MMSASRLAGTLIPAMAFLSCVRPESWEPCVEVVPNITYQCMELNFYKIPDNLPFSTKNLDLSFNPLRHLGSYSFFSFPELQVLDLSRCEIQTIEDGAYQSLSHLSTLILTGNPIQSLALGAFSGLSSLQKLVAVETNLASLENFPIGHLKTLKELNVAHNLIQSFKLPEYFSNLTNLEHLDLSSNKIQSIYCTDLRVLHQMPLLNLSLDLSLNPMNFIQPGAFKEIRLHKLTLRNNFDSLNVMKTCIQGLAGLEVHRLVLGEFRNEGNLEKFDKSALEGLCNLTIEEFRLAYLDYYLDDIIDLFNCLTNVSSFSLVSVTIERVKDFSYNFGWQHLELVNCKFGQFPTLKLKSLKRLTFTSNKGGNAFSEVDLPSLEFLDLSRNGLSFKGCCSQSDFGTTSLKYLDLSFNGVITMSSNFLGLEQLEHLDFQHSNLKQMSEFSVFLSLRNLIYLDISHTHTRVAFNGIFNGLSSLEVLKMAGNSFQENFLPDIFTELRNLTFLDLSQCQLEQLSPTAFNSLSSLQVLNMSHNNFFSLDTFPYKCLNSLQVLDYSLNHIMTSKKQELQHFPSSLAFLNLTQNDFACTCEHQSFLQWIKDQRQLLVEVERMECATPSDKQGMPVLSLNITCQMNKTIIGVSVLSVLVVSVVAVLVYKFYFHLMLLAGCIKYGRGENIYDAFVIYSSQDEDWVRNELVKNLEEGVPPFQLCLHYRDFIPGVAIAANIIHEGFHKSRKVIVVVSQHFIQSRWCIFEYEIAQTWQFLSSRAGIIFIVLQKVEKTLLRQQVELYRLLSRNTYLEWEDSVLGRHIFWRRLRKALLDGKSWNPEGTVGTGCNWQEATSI

[6] = target: T1, Toll-like receptor 8 (Homo sapiens); experiment: Inhibition of human TLR8 expressed in HEK-Blue cells assessed as inhibition of R848-induced NF-kappaB activation at 20 uM measured after 24 hrs by quanti-blue based SEAP reporter gene assay; type: cell-based; method in brief: as §2
[7] = target: T1, Toll-like receptor 8 (Homo sapiens); experiment: Inhibition of human TLR8 expressed in HEK-Blue cells assessed as inhibition of R848-induced TNFalpha mRNA level at 1 uM measured after 8 hrs by Trizol reagent based qRT-PCR analysis; type: cell-based
Method in brief: (§3)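 RT-qPCR: HEK-Blue TLR8 cells seeded at 1 × 10⁶/well and grown 24 h, then switched to serum-free medium. Treated with R848 4 µg/mL ± compound 1 µM for 8 h. Total RNA extracted with TRIzol, reverse transcribed, TNF-α and IL-8 mRNA quantified. Three independent biological replicates, mean ± s.d.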

[8] = target: T1, Toll-like receptor 8 (Homo sapiens); experiment: Inhibition of human TLR8 expressed in HEK-Blue cells assessed as inhibition of R848-induced IL-8 mRNA level at 1 uM measured after 8 hrs by Trizol reagent based qRT-PCR analysis; type: cell-based; method in brief: as §3
[9] = target: T1, Toll-like receptor 8 (Homo sapiens); experiment: Inhibition of TLR8 in human monocytes assessed as reduction in R848-induced TRAF3 expression measured after 2 hrs by Western blot analysis; type: cell-based
Method in brief: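 Monocyte cell lines, 2 × 10⁶/well, differentiated with PMA 100 ng/mL for 24 h. After washes, cells in unsupplemented RPMI received R848 1 µg/mL with varying compound concentrations for 2 h. Nuclear/cytoplasmic fractions extracted and resolved on 10% SDS-PAGE. Blots probed for p65, TRAF3 and p-IRAK4 (1:1000); lamin A/C (nuclear) and β-actin (cytoplasmic) as loading controls.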

[10] = target: T1, Toll-like receptor 8 (Homo sapiens); experiment: Inhibition of TLR8 in human monocytes assessed as reduction in R848-induced IL6 production measured after 24 hrs by ELISA; type: cell-based
Method in brief: (§4)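 Human monocyte cell lines in RPMI 1640 with 10% FBS and 0.05 mM 2-mercaptoethanol, 1 × 10⁶/well, 24 h. After PBS washes, fresh RPMI added with R848 1 µg/mL and varying compound concentrations for 24 h. Supernatant TNF-α, IL-6 and IL-1β measured by ELISA.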

[11] = target: T1, Toll-like receptor 8 (Homo sapiens); experiment: Inhibition of TLR8 in human monocytes assessed as reduction in R848-induced IL1beta production measured after 24 hrs by ELISA; type: cell-based; method in brief: as §4
[12] = system: PBMC; experiment: Cytotoxicity against rheumatoid arthritis patient-derived PBMC assessed as reduction in cell viability up to 80 uM measured after 24 hrs by CCK8 assay; type: cell-based; details: human; method in brief: as §1

inhibition [1]: Active | inhibition [3]: inactive | inhibition [4]: inactive | inhibition [5]: inactive | inhibition [6]: Active | inhibition [7]: Active | inhibition [8]: Active | inhibition [9]: Dose-dependent effect | inhibition [10]: Dose-dependent effect | inhibition [11]: Dose-dependent effect
Structure (SMILES): CSc1nnc(CCCO)n1-c1cc(C)c(C)c(C)c1
Activity [2]: Non-Toxic | Activity [12]: Non-Toxic
